Calls of active or inactive are those of the source. The calls are words filed in the database; no cut-off is given here.

The CC50 is the concentration at which the toxic effect on the cells reaches its halfway point. High values mean lower toxicity to the cells, low ones greater toxicity to the cells. A word on the EC50: it is the concentration needed to bring the measured effect to its halfway point.

Data set [1] is described as follows: Cytotoxicity against human M8166 cells after 4 days by MTT assay. Format: cell-based. On the technique in general: Tetrazolium dyes change colour on reduction, which living cells bring about.
A short description of data set [2]: Cytotoxicity against human MT4 cells after 4 days by MTT assay. In kind it is cell-based. In short, it runs like this: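 Mock-infected MT-4 cells were run in parallel with the antiviral assay, with various concentrations of compound for 4 days at 37 °C. Viability was read by MTT. The value is the concentration that reduces viability by 50%.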
The subject of data set [3] is Human immunodeficiency virus 1. In words: Antiviral activity against HIV1 3B in human MT4 cells assessed as virus-induced cytopathogenicity after 4 days by MTT assay. Format: functional, organism-based. To be noted: Human immunodeficiency virus 1, 3B, MT4, 96 h. In short, it runs like this:
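MT-4 cells (1 × 10⁵ cells/mL) were infected with HIV-1 IIIB at an MOI of 0.02 and cultured with various concentrations of compound for 4 days at 37 °C. Viable cells were counted by MTT. The value is the concentration giving 50% protection against the viral cytopathic effect.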
For orientation: Protection from cytopathic effect is a common read-out in antiviral testing.

Data set [4] deals with Human immunodeficiency virus 2. In words: Antiviral activity against HIV2 in human M8166 cells assessed as virus-induced cytopathogenicity after 4 days by MTT assay. In kind it is functional, organism-based. As to conditions: Human immunodeficiency virus 2, M8166, 96 h. The procedure, abridged: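 M8166 cells (1 × 10⁵) were infected with HIV-2 at an MOI of 0.1 and cultured with various concentrations of compound for 4 days at 37 °C. Viability was read by MTT. The value is the concentration giving 50% protection against the viral cytopathic effect.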

Data set [5] has as its system Human immunodeficiency virus type 1 reverse transcriptase (Human immunodeficiency virus 1), Q72547 [M184V]. In words: Activity at reverse transcriptase M184V mutant in HIV1 assessed as suppression of replication.

Regarding `C=CC[C@]1(CO)S[C@@H](n2cc(C)c(=O)[nH]c2=O)C[C@@H]1O`, the CC50 at 96 h in data set [1] and in data set [2] was greater than 100 µM each time. Also, the EC50 in data set [3] and in data set [4] was greater than 100 µM each time.
`CO[C@]1(CO)S[C@@H](n2cc(C)c(=O)[nH]c2=O)C[C@@H]1O`: the 50% cytotoxic concentration (CC50) at 96 h in data set [1] and in data set [2] was greater than 100 µM each time. The figures for the EC50 in data set [3] and in data set [4] were greater than 4 µM and 1.2 µM, respectively.
On to `Cc1cn([C@H]2C[C@H](O)[C@](CO)(N=[N+]=[N-])S2)c(=O)[nH]c1=O`, for which the CC50 at 96 h in data set [1] is greater than 10 µM; in data set [2] it was 40 µM. Also, the figures for the concentration giving a half-maximal response (EC50) in data set [3] and in data set [4] were 0.02 µM and 0.024 µM, respectively.
With `Cc1cn([C@H]2C[C@H](O)[C@@](C#N)(CO)S2)c(=O)[nH]c1=O`, the outcome in data set [5] was Active. The cytotoxic concentration (CC50) at 96 h in data set [1] was greater than 10 µM; in data set [2], greater than 100 µM. For the same compound, the concentration for a half-maximal effect (EC50) turned out to be 0.037 µM in data set [3] and 0.023 µM in data set [4].
For the compound `Cc1cn([C@H]2C[C@H](O)[C@](CO)(Sc3ccccc3)S2)c(=O)[nH]c1=O`, the 50% cytotoxic concentration (CC50) at 96 h in data set [1] and in data set [2] was greater than 100 µM in each case. In addition, the EC50 in data set [3] and in data set [4] was greater than 100 µM throughout.
Consider `C#C[C@]1(CO)S[C@@H](n2cc(C)c(=O)[nH]c2=O)C[C@@H]1O`, for which the result in data set [5] was Active. Besides, the cytotoxic concentration (CC50) at 96 h was greater than 10 µM in data set [1] and greater than 100 µM in data set [2]. Further, the EC50 in data set [3] is 0.31 µM; in data set [4] it was 0.13 µM.

For the origin of these results see ChEMBL document CHEMBL1144022, “Synthesis and anti-HIV activity of 4'-substituted 4'-thiothymidines: a new entry based on nucleophilic substitution of the 4'-acetoxy group” (J Med Chem, 2008).
